Laboratory results as given in ChEMBL document CHEMBL4433246, “Synthesis and Optimization of Kv7 (KCNQ) Potassium Channel Agonists: The Role of Fluorines in Potency and Selectivity” (ACS Med Chem Lett, 2019).

Assays:
[1] = biological target: Voltage-gated potassium channel, KQT; KCNQ2(Kv7.2)/KCNQ3(Kv7.3) (Homo sapiens) (UniProt O43526+O43525); assay: Agonist activity at human Kv7.2/Kv7.3 expressed in HEK293 cells assessed as drug concentration that doubles the conductance at voltage leading to 15% channel activation at holding potential of at -80 mV by whole cell patch clamp electrophysiology assay; type: cell-based
How it was run: (§1)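 High-throughput automated electrophysiology on an IonWorks Barracuda platform using HEK293 cells expressing the human channel. Ten-point concentration–response curves were run. EC2x is the agonist concentration that doubles conductance at the voltage giving 15% channel activation. Values come from 2–5 individual assay determinations and are given as mean ± SD. The reference agonist was run in 6–431 repeats.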

[2] = Half life in human liver microsomes; type: ADME, Microsome
How it was run: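 Stability was measured by incubation with pooled human liver microsomes. Half-life is reported in minutes.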

[3] = biological target: T1, Potassium voltage-gated channel subfamily KQT member 4 (Homo sapiens) (UniProt P56696); assay: Agonist activity at human Kv7.4 expressed in HEK293 cells assessed as drug concentration that doubles the conductance at voltage leading to 15% channel activation at holding potential of at -80 mV by whole cell patch clamp electrophysiology assay; type: cell-based; how it was run: as §1
T1 sequence (whole entry): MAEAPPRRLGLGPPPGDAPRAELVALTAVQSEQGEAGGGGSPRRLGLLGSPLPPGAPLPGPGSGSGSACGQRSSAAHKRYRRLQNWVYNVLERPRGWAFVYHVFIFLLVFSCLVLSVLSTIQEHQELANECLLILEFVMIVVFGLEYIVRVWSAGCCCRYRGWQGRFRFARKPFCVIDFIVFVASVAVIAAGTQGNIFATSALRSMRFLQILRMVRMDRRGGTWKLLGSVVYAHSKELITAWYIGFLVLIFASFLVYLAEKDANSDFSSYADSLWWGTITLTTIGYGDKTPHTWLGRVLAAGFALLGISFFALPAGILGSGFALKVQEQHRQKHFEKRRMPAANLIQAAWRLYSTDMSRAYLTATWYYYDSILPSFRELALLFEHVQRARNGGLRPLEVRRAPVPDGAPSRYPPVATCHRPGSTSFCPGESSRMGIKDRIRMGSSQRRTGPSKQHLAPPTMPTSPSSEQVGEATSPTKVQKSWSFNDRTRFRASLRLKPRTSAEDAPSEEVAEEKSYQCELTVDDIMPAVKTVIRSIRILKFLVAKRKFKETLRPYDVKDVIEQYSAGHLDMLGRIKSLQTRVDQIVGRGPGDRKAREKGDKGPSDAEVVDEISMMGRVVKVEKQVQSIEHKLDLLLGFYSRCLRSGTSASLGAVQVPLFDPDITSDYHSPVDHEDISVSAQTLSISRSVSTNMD

[4] = biological target: KCNQ4/KCNQ5 (Homo sapiens) (UniProt Q9NR82+P56696); assay: Agonist activity at human Kv7.4/Kv7.5 expressed in HEK293 cells assessed as drug concentration that doubles the conductance at voltage leading to 15% channel activation at holding potential of at -80 mV by whole cell patch clamp electrophysiology assay; type: cell-based; how it was run: as §1
Homo sapiens = species on record: Homo sapiens; assay: Selectivity index, ratio of EC2x for human Kv7.4/5 expressed in HEK293 cells to EC2x for EC2x for human Kv7.2/3 expressed in HEK293 cells; type: cell-based
How it was run: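 Selectivity index calculated as EC2x(Kv7.4/Kv7.5) divided by EC2x(Kv7.2/Kv7.3). Both EC2x values came from IonWorks Barracuda automated electrophysiology in HEK293 cells, using 10-point concentration curves and the doubled-conductance definition at 15% activation voltage.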

[5] = biological target: Voltage-gated potassium channel KCNQ3/KCNQ5 (Homo sapiens) (UniProt O43525+Q9NR82); assay: Agonist activity at human Kv7.3/Kv7.5 expressed in HEK293 cells assessed as drug concentration that doubles the conductance at voltage leading to 15% channel activation at holding potential of at -80 mV by whole cell patch clamp electrophysiology assay; type: cell-based; how it was run: as §1
[6] = biological target: Voltage-gated potassium channel, KQT; KCNQ2(Kv7.2)/KCNQ3(Kv7.3) (Homo sapiens, UniProt O43525+O43526); assay: Agonist activity at human Kv7.2/Kv7.3 expressed in CHO cells at holding potential of at -85 mV by whole cell patch clamp electrophysiology assay; type: cell-based
Chain of Voltage-gated potassium channel, KQT; KCNQ2(Kv7.2)/KCNQ3(Kv7.3) (O43526 whole entry): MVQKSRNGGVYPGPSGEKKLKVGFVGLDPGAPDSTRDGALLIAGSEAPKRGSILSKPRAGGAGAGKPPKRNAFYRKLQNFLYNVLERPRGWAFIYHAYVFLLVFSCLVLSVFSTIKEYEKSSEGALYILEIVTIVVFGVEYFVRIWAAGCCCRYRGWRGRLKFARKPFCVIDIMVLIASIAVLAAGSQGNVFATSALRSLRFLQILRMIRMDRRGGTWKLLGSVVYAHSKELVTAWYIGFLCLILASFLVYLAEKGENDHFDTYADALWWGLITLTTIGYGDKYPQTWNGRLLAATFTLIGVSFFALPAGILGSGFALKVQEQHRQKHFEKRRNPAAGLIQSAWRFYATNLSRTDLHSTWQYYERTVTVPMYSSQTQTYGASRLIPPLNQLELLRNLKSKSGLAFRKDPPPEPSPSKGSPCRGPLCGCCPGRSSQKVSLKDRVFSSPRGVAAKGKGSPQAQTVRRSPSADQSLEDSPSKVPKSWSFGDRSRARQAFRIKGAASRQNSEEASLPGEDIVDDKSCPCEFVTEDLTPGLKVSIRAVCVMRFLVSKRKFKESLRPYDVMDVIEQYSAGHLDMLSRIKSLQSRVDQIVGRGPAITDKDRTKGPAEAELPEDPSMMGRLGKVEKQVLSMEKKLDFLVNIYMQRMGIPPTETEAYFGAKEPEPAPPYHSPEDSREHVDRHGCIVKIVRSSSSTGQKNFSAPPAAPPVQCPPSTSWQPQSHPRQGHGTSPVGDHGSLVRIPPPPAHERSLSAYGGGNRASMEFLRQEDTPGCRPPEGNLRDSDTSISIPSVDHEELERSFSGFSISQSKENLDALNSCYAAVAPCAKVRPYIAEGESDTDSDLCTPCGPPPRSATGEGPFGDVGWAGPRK
Chain of Voltage-gated potassium channel, KQT; KCNQ2(Kv7.2)/KCNQ3(Kv7.3) (O43525 whole entry): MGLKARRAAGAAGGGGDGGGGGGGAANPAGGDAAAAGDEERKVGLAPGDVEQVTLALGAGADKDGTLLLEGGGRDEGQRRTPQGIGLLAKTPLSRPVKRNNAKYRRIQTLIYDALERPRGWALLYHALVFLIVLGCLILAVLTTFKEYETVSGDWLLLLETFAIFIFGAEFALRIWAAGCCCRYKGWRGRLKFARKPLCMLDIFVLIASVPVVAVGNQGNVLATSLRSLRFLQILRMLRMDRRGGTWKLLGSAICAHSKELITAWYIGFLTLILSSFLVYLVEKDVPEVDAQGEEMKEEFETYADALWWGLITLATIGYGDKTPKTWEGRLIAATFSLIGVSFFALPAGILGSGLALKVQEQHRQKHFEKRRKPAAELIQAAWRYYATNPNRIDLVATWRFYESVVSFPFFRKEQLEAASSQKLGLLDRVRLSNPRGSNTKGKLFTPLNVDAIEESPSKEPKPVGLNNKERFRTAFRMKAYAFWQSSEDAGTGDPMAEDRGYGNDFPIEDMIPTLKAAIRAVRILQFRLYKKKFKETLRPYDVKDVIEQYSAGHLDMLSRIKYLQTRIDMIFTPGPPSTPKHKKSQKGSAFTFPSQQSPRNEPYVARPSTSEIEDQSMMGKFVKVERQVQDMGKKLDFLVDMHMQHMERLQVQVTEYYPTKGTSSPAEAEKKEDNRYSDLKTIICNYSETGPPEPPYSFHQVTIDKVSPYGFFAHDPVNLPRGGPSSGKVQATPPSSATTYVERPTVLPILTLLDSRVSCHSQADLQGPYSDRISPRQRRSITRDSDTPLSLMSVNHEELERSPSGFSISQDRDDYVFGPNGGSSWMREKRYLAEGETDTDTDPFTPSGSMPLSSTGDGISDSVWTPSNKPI

| Compound | EC2 [1] [µM] | half-life [2] [h] | EC2 [3] [µM] | EC2 [4] [µM] | Selectivity Index (Homo sapiens) | EC2 [5] [µM] | EC50 [6] [µM] |
| --- | --- | --- | --- | --- | --- | --- | --- |
| Nc1c(NC(=O)OC2CC2)cc(F)c(NCc2ccc(C(F)(F)F)cc2F)c1F | 0.93 | 1.27 | > 10 | > 10 | > 10 | > 10 |  |
| CCOC(=O)Nc1ccc(NCc2ccc(C(F)(F)F)cn2)c(F)c1N | 0.66 |  | 0.85 | 0.59 | 0.9 | 0.79 |  |
| CCOC(=O)Nc1ccc(NCc2ccc(F)cc2)cc1N [EZOGABINE] | 0.33 | 16.2 |  |  |  | 0.34 |  |
| CCOC(=O)Nc1ccc(NCc2ccc(C(F)(F)F)cc2)c(F)c1N | 0.26 | 5.73 | 0.1 | 0.09 | 0.3 | 0.29 |  |
| Nc1c(NC(=O)OC2CC2)ccc(NCc2ncc(C(F)(F)F)cc2F)c1F | 1.39 |  | > 10 | > 10 | > 7 | > 10 |  |
| Nc1c(F)c(NCc2ccc(C(F)(F)F)cc2F)cc(F)c1NC(=O)OC1CC1 | 1.47 |  | 0.55 | > 10 | > 7 | > 10 |  |
| Nc1c(NC(=O)OC2CC2)ccc(NCc2ccc(C(F)(F)F)cc2F)c1F | 0.59 |  | 0.21 | 0.35 | 0.6 | 0.47 |  |
| CCOC(=O)Nc1ccc(NCc2ccc(F)cc2)nc1N | 2 |  | 5.62 | 3.5 | 1.8 | 1.58 |  |
| CCOC(=O)Nc1ccc(NCc2ccc(C(F)(F)F)c(C#N)n2)c(F)c1N | 1.6 |  | 2.17 | 2.33 | 1.5 | 1.3 |  |
| Nc1c(F)c(NCc2ccc(C(F)(F)F)cc2F)c(F)c(F)c1NC(=O)OC1CC1 | > 10 |  | > 10 | > 10 |  | > 10 |  |
| Nc1c(NC(=O)OC2CC2)cc(F)c(NCc2ncc(C(F)(F)F)cc2F)c1F | > 10 |  | > 10 | > 10 |  | > 10 |  |
| CC(C)OC(=O)Nc1ccc(NCc2ccc(C(F)(F)F)cc2)c(F)c1N | 0.16 | 7.52 | 0.19 | 4.98 | 31 | 0.16 |  |
| Nc1c(F)c(NCc2ncc(C(F)(F)F)cc2F)cc(F)c1NC(=O)OC1CC1 | 1 |  | > 10 | > 10 | > 10 | > 10 |  |
| CCOC(=O)Nc1cc(C(F)(F)F)c(NCc2ccc(C(F)(F)F)cc2)c(F)c1N | > 10 |  | > 10 | > 10 |  | > 10 |  |
| CCOC(=O)Nc1ccc(NCc2cccc(C(F)(F)F)c2)c(F)c1N | 0.14 |  | 0.4 | 0.66 | 4.7 | 0.2 |  |
| CCOC(=O)Nc1ccc(NCc2ccc(C(F)(F)F)cc2F)c(F)c1N | 0.18 |  | 0.11 | 0.3 | 1.7 | 0.34 |  |
| Nc1c(NC(=O)OC2CC2)ccc(NCc2ccc(C(F)(F)F)cn2)c1F | 0.79 |  | 0.9 | 0.96 | 1.2 | 0.72 |  |
| CCOC(=O)Nc1ccc(NCc2ccc(C(F)(F)F)nc2)c(F)c1N | 0.61 | 6.77 | 0.95 | 1.27 | 2.1 | 0.69 |  |
| CCOC(=O)Nc1ccc(NCc2cccc(S(F)(F)(F)(F)F)c2)c(F)c1N | 0.36 |  | 0.65 | 0.65 | 1.8 | 0.21 |  |
| CCOC(=O)Nc1ccc(NCc2ccc(F)cc2)c(F)c1N |  |  |  |  |  |  | 0.6 |
| Nc1c(NC(=O)OC2CC2)ccc(NCc2ccc(C(F)(F)F)nc2)c1F | 0.71 |  | 1.13 | 1.36 | 1.9 | 0.69 |  |
| CCOC(=O)Nc1cc(F)c(NCc2ccc(C(F)(F)F)cc2)cc1N | 1.26 |  | 4.65 | > 10 | > 7 | > 10 |  |
| Nc1c(NC(=O)OC2CC2)ccc(NCc2ccc(C(F)(F)F)cc2)c1F | 0.11 |  | 0.38 | 0.28 | 2.5 | 0.23 |  |
